Consider 6 compounds from ChEMBL document CHEMBL1124098, “N-terminal requirements of small peptide anticoagulants based on hirudin54-65” (J Med Chem, 1988).

pIC50: −log10 of the molar value. Starred links: 1 amine or outer side, 2 acyl side, 3 side chain; linkers in the order of their positions; H or OH if unused. Non-standard residues stand in square brackets, D forms with d. Residues, ends and D or L forms follow the SMILES beside them. *: point of attachment. Hydrocinnamoyl = O=C(CCc1ccccc1)*; Phg = N[C@H](C(=O)O)c1ccccc1; Suc = O=C(CCC(=O)[*:2])[*:1]; X1 = O=C(/C=C/c1ccccc1)*; Bz = O=C(c1ccccc1)*

The nature of this experiment: In vitro Inhibition of fibrin clot formation relative to a blank control after thrombin addition to plasma in human. The format is functional, cell-free. Put shortly: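 Fasted donor human plasma collected in 0.1% EDTA (final), filter-sterilized, stored at -20 °C. Bovine thrombin (0.2 pmol) preincubated with peptide 10 min at 24 °C. Then 1:10 diluted plasma in NaCl/sodium phosphate was added. Buffer pH 7.4 with 0.1% BSA.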
Compound `CC[C@H](C)[C@H](NC(=O)[C@H](CCC(=O)O)NC(=O)[C@H](CCC(=O)O)NC(=O)c1ccccc1)C(=O)N1CCC[C@H]1C(=O)N[C@@H](CCC(=O)O)C(=O)N[C@@H](CCC(=O)O)C(=O)N[C@@H](Cc1ccc(O)cc1)C(=O)N[C@@H](CC(C)C)C(N)=O` (Bz-EEIPEEYL-NH2) showed a pIC50 of less than 3.60.
The compound `CC[C@H](C)[C@H](NC(=O)[C@H](CCC(=O)O)NC(=O)[C@H](CCC(=O)O)NC(=O)[C@@H](NC(=O)[C@H](CC(=O)O)NC(=O)CN)c1ccccc1)C(=O)N1CCC[C@H]1C(=O)N[C@@H](CCC(=O)O)C(=O)N[C@@H](CCC(=O)O)C(=O)N[C@@H](Cc1ccc(O)cc1)C(=O)N[C@@H](CC(C)C)C(=O)N[C@@H](CCC(N)=O)C(=O)O` (H-GD[Phg]EEIPEEYLQ-OH) gave a negative logarithm of the IC50 (pIC50) of less than 3.60.
The result for `CC[C@H](C)[C@H](NC(=O)[C@H](CCC(=O)O)NC(=O)[C@H](CCC(=O)O)NC(=O)CCc1ccccc1)C(=O)N1CCC[C@H]1C(=O)N[C@@H](CCC(=O)O)C(=O)N[C@@H](CCC(=O)O)C(=O)N[C@@H](Cc1ccc(O)cc1)C(=O)N[C@@H](CC(C)C)C(N)=O` (Hydrocinnamoyl-EEIPEEYL-NH2) reads less than 3.60; that for `CC[C@H](C)[C@H](NC(=O)[C@H](CCC(=O)O)NC(=O)[C@H](CCC(=O)O)NC(=O)[C@H](Cc1ccccc1)NC(=O)CCC(=O)O)C(=O)N1CCC[C@H]1C(=O)N[C@@H](CCC(=O)O)C(=O)N[C@@H](CCC(=O)O)C(=O)N[C@@H](Cc1ccc(O)cc1)C(=O)N[C@@H](CC(C)C)C(=O)N[C@@H](CCC(N)=O)C(=O)O` (Suc-FEEIPEEYLQ-OH), 5.77; that for `CC[C@H](C)[C@H](NC(=O)[C@H](CCC(=O)O)NC(=O)[C@H](CCC(=O)O)NC(=O)/C=C/c1ccccc1)C(=O)N1CCC[C@H]1C(=O)N[C@@H](CCC(=O)O)C(=O)N[C@@H](CCC(=O)O)C(=O)N[C@@H](Cc1ccc(O)cc1)C(=O)N[C@@H](CC(C)C)C(N)=O` (X1-EEIPEEYL-NH2), less than 3.60.
H-FEEIPEEYLQ-OH showed a pIC50 of 4.47.
